Activity, Kapp and viability data for 8 molecules are collected here from ChEMBL document CHEMBL2021768, “Syntheses of [12]aneN₃-oligopeptide conjugates as effective DNA condensation agents” (Bioorg Med Chem, 2012).

Calls of active or inactive are those of the source. The calls are words filed in the database; no cut-off is given here. Residues, ends and D or L forms follow the SMILES beside them.

In series [1] the test system is Nucleic Acid. Description: Induction of Escherichia coli pUC18 DNA condensation assessed as retardation of DNA migration at 500 uM after 1 hr by agarose gel electrophoresis. Format: nucleic-acid assay. The method, boiled down: (§1)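 Supercoiled pUC18 plasmid treated with conjugate in Tris–HCl (50 mM, pH 7.4), then incubated 1 h at 37 °C. Agarose gel electrophoresis compared with a DNA-alone lane. Retardation was judged by loss of supercoiled DNA migration.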

The test system of series [2] is Nucleic Acid. Description: Induction of Escherichia coli pUC18 condensation assessed as retardation of DNA migration at 200 uM after 1 hr by agarose gel electrophoresis. Type of series: nucleic-acid assay. An outline of the steps:
as §1

For series [3], the system named is Nucleic Acid. Description: Induction of Escherichia coli pUC18 condensation assessed as hydrodynamic diameters of DNA nanoparticles at 50 to 250 uM after 5 mins by dynamic laser light scattering analysis. Type of series: nucleic-acid assay. The method, boiled down: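 pUC18 DNA at 9 μg/mL in Tris buffer (50 mM, pH 7.4) with conjugate, left 5 min at room temperature. Dynamic light scattering at 90° and 25 °C. Ten runs per solution, averaged and reported as mean ± S.D.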

Series [4] concerns Nucleic Acid. Description: Induction of Escherichia coli pUC18 condensation assessed as diameters of DNA nanoparticles at 150 uM after 1 hr by atomic force microscopy. Format: nucleic-acid assay. The method, boiled down:
(§2)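 pUC18 diluted to 9 μg/mL in Tris (5 mM, pH 7.4) with 1 mM MgCl2 plus conjugate, equilibrated 1 h at 37 °C. Sample spotted for 5 min on mica pretreated with 10 mM NiCl2, then rinsed and dried under argon. Imaged in air at room temperature by tapping-mode AFM with Si tips at 1–3 Hz.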

For series [5], the system named is Nucleic Acid. Nature of the series: Binding affinity to calf thymus DNA assessed as fluorescence quenching after 1 min by ethidium bromide displacement assay. Format: nucleic-acid assay. The note with it: Bos taurus. The method, boiled down: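 Calf thymus DNA (100 μM) pretreated with ethidium bromide (10 μM), then conjugate added. Tris buffer (50 mM, pH 7.4), room temperature. Incubated 1 min before reading fluorescence, excitation 537 nm. Apparent binding constant (K_app) derived from the quenching curve.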

The subject of series [6] is Nucleic Acid. Description: Induction of Escherichia coli pUC18 condensation assessed as retardation of DNA migration at 150 uM after 1 hr by agarose gel electrophoresis in presence of 50 to 400 mM NaCl. Type of series: nucleic-acid assay.
For series [7], the system named is Nucleic Acid. Nature of the series: Reversible Escherichia coli pUC18 condensation assessed as DNA migration at 150 uM after 1 hr by agarose gel electrophoresis in presence of 200 mM NaCl. Type of series: nucleic-acid assay.
Series [8] can be described thus: Cytotoxicity against human T98G cells assessed as cell viability at 250 uM after 24 hrs by MTT assay. The note with it: read-out: Activity. Format: cell-based. An outline of the steps:
(§3)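 MTT assay. HepG2 grown in DMEM with 15% FBS, T98G in MEM with 10% FBS, 37 °C, 5% CO2. Cells seeded at 5 × 10⁵ per well and cultured 24 h, then exposed to compound for 24 h. MTT (5 mg/mL stock) added for 4 h, formazan dissolved in DMSO, absorbance read at 490 nm. Viability taken relative to controls from four parallel tests.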
(Tetrazolium assays rely on reduction of a dye to a coloured formazan, in cell work by metabolically active cells.)

Series [9] in a line: Cytotoxicity against human HepG2 cells assessed as cell viability at 250 uM after 24 hrs by MTT assay. Format: cell-based. To be noted: read-out: Activity. The method, boiled down: as §3
Series [10] deals with Nucleic Acid. Nature of the series: Induction of Escherichia coli pUC18 condensation assessed as retardation of DNA migration at 250 uM after 1 hr by agarose gel electrophoresis. Type of series: nucleic-acid assay. An outline of the steps: as §1
Series [11] concerns Nucleic Acid. Description: Induction of Escherichia coli pUC18 condensation assessed as diameters of DNA nanoparticles at 250 uM after 1 hr by atomic force microscopy. Type of series: nucleic-acid assay. An outline of the steps:
as §2

Series [12] has as its system Nucleic Acid. Nature of the series: Reversible Escherichia coli pUC18 condensation assessed as DNA migration at 250 uM after 1 hr by agarose gel electrophoresis in presence of 200 mM NaCl. Type of series: nucleic-acid assay.
In series [13] the test system is Nucleic Acid. Nature of the series: Induction of Escherichia coli pUC18 condensation assessed as retardation of DNA migration at 220 uM after 1 hr by agarose gel electrophoresis in presence of 50 to 400 mM NaCl. Type of series: nucleic-acid assay.

Consider `COC(=O)[C@@H](NC(=O)[C@H](CC(C)C)NC(=O)[C@H](C)NC(=O)[C@H](CC(C)C)NC(=O)[C@H](C)NC(=O)[C@H](CC(C)C)NC(=O)CN1CCCNCCCNCCC1)C(C)C` (HELM PEPTIDE1{[O=C(CN1CCCNCCCNCCC1)[*:2]].L.A.L.A.L.V.[CO[*:1]]}$$$$V2.0), for which the outcome in the series on Nucleic Acid [1] was inactive.
Turning to `COC(=O)[C@H](C)NC(=O)[C@H](CC(C)C)NC(=O)[C@H](C)NC(=O)[C@H](CC(C)C)NC(=O)[C@H](C)NC(=O)[C@H](CC(C)C)NC(=O)CN1CCCNCCCNCCC1` (HELM PEPTIDE1{[O=C(CN1CCCNCCCNCCC1)[*:2]].L.A.L.A.L.A.[CO[*:1]]}$$$$V2.0), the outcome in the series with Nucleic Acid [1] was inactive.
In the case of `COC(=O)[C@H](Cc1ccc(O)cc1)NC(=O)[C@H](CC(C)C)NC(=O)[C@H](C)NC(=O)[C@H](CC(C)C)NC(=O)[C@H](C)NC(=O)[C@H](CC(C)C)NC(=O)CN1CCCNCCCNCCC1` (HELM PEPTIDE1{[O=C(CN1CCCNCCCNCCC1)[*:2]].L.A.L.A.L.Y.[CO[*:1]]}$$$$V2.0), the outcome in the series with Nucleic Acid [1] was inactive.
As for `COC(=O)[C@H](CC(C)C)NC(=O)[C@H](CC(C)C)NC(=O)[C@H](C)NC(=O)[C@H](CC(C)C)NC(=O)[C@H](C)NC(=O)[C@H](CC(C)C)NC(=O)CN1CCCNCCCNCCC1` (HELM PEPTIDE1{[O=C(CN1CCCNCCCNCCC1)[*:2]].L.A.L.A.L.L.[CO[*:1]]}$$$$V2.0), the result with Nucleic Acid [2] and with Nucleic Acid [7] was Active. Moreover, the Activity in the series on Nucleic Acid [3] came out at 174 nm; in the series with Nucleic Acid [4], 30 nm. In addition, the Kapp in the series with Nucleic Acid [5] is 1.9 ×10⁵ /M. In the series with Nucleic Acid [6], the result was inactive. In addition, the viability at 24 h, 250 µM in series [8] amounted to 96%; in series [9], 97%.
In the case of `COC(=O)[C@H](Cc1ccccc1)NC(=O)[C@H](CC(C)C)NC(=O)[C@H](C)NC(=O)[C@H](CC(C)C)NC(=O)[C@H](C)NC(=O)[C@H](CC(C)C)NC(=O)CN1CCCNCCCNCCC1` (HELM PEPTIDE1{[O=C(CN1CCCNCCCNCCC1)[*:2]].L.A.L.A.L.F.[CO[*:1]]}$$$$V2.0), the result in the series on Nucleic Acid [10] and in the series with Nucleic Acid [12] was Active. The results for the Activity with Nucleic Acid [3] and in the series on Nucleic Acid [11] were 208 nm and 20 nm, respectively. The Kapp with Nucleic Acid [5] came out at 1.4 ×10⁵ /M. Besides, in the series on Nucleic Acid [6], the outcome was inactive. In addition, the figures for the viability at 24 h, 250 µM in series [8] and in series [9] were 78% and 83%, respectively.
With `COC(=O)CNC(=O)[C@H](CC(C)C)NC(=O)[C@H](C)NC(=O)[C@H](CC(C)C)NC(=O)[C@H](C)NC(=O)[C@H](CC(C)C)NC(=O)CN1CCCNCCCNCCC1` (HELM PEPTIDE1{[O=C(CN1CCCNCCCNCCC1)[*:2]].L.A.L.A.L.G.[CO[*:1]]}$$$$V2.0), the result in the series on Nucleic Acid [1] was inactive.
`COC(=O)[C@H](CO)NC(=O)[C@H](CC(C)C)NC(=O)[C@H](C)NC(=O)[C@H](CC(C)C)NC(=O)[C@H](C)NC(=O)[C@H](CC(C)C)NC(=O)CN1CCCNCCCNCCC1` (HELM PEPTIDE1{[O=C(CN1CCCNCCCNCCC1)[*:2]].L.A.L.A.L.S.[CO[*:1]]}$$$$V2.0): the outcome in the series with Nucleic Acid [1] was inactive.
Turning to `COC(=O)[C@H](Cc1c[nH]c2ccccc12)NC(=O)[C@H](CC(C)C)NC(=O)[C@H](C)NC(=O)[C@H](CC(C)C)NC(=O)[C@H](C)NC(=O)[C@H](CC(C)C)NC(=O)CN1CCCNCCCNCCC1` (HELM PEPTIDE1{[O=C(CN1CCCNCCCNCCC1)[*:2]].L.A.L.A.L.W.[CO[*:1]]}$$$$V2.0), the outcome in the series on Nucleic Acid [10] and in the series on Nucleic Acid [12] was Active. The Activity is 196 nm in the series with Nucleic Acid [3] and 36 nm with Nucleic Acid [11]. Further, in the series on Nucleic Acid [5], the Kapp was found to be 1.2 ×10⁵ /M. Besides, in the series on Nucleic Acid [13], the outcome was inactive. The viability at 24 h, 250 µM was 80% in [8] and 85% in [9].
